Data set [1] deals with Pseudomonas aeruginosa. The data set is described as follows: Antibacterial activity against Pseudomonas aeruginosa at 5 mg/ml after 20-24 hrs by filter paper disc method. In kind it is functional. The conditions noted are these: read-out: DIZ. In outline: (§1)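 Filter paper disc diffusion on nutrient agar, with nutrient-agar cultures as inocula. 6.5 mm paper discs were saturated with test solutions at 5 or 10 mg ml-1, with chloramphenicol at the same levels as reference. Plates were incubated at 37 ± 1 °C for 20–24 h. The growth-inhibition zone diameter was measured, and three diameters were averaged per sample.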

In data set [2] the test system is Bacillus subtilis. Put plainly: Antibacterial activity against Bacillus subtilis at 10 mg/ml after 20-24 hrs by filter paper disc method. In kind it is functional. The conditions noted are these: read-out: DIZ. In outline:
as §1

Data set [3] relates to Staphylococcus aureus. Put plainly: Antibacterial activity against Staphylococcus aureus at 10 mg/ml after 20-24 hrs by filter paper disc method. In kind it is functional. To be noted: read-out: DIZ. In outline: as §1
In data set [4] the test system is Bacillus subtilis. The data set is described as follows: Antibacterial activity against Bacillus subtilis at 5 mg/ml after 20-24 hrs by filter paper disc method. In kind it is functional. To be noted: read-out: DIZ. In outline: as §1
For a further data set, the target named is Acetylcholinesterase (Homo sapiens, UniProt P22303). Put plainly: Inhibition of human AChE by Ellman method.
For data set [5], the system named is Escherichia coli. The data set is described as follows: Antibacterial activity against Escherichia coli at 5 mg/ml after 20-24 hrs by filter paper disc method. In kind it is functional. The conditions noted are these: read-out: DIZ. In outline:
as §1

Data set [6] relates to Pseudomonas aeruginosa. The data set is described as follows: Antibacterial activity against Pseudomonas aeruginosa at 10 mg/ml after 20-24 hrs by filter paper disc method. In kind it is functional. The conditions noted are these: read-out: DIZ. In outline: as §1
Another data set has as its target Cholinesterase (Homo sapiens, UniProt P06276). The data set is described as follows: Inhibition of human BChE by Ellman method. In outline: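 BChE activity was run as in the Ellman AChE format: thiocholine released from butyrylthiocholine was read with DTNB. Lyophilised enzyme was diluted in 100 mM phosphate buffer, pH 8. IC50 was taken from a plot of VI/V0 against log[I].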

Data set [7] has as its system Escherichia coli. The data set is described as follows: Antibacterial activity against Escherichia coli at 10 mg/ml after 20-24 hrs by filter paper disc method. In kind it is functional. The conditions noted are these: read-out: DIZ. In outline:
as §1

Data set [8] is described as follows: Lipophilicity, log P of the compound. In kind it is physicochemical. To be noted: octanol/water.
In data set [9] the test system is Bacillus cereus. The data set is described as follows: Antibacterial activity against Bacillus cereus at 10 mg/ml after 20-24 hrs by filter paper disc method. The conditions noted are these: read-out: DIZ. In kind it is functional. In outline:
as §1

In data set [10] the test system is Bacillus cereus. The data set is described as follows: Antibacterial activity against Bacillus cereus at 5 mg/ml after 20-24 hrs by filter paper disc method. To be noted: read-out: DIZ. In kind it is functional. In outline: as §1
Data set [11] deals with Staphylococcus aureus. The data set is described as follows: Antibacterial activity against Staphylococcus aureus at 5 mg/ml after 20-24 hrs by filter paper disc method. In kind it is functional. To be noted: read-out: DIZ. In outline:
as §1

The subject of data set [12] is Klebsiella pneumoniae. The data set is described as follows: Antibacterial activity against Klebsiella pneumoniae at 10 mg/ml after 20-24 hrs by filter paper disc method. In kind it is functional. The conditions noted are these: read-out: DIZ. In outline:
as §1

The test system of data set [13] is Klebsiella pneumoniae. Put plainly: Antibacterial activity against Klebsiella pneumoniae at 5 mg/ml after 20-24 hrs by filter paper disc method. In kind it is functional. To be noted: read-out: DIZ. In outline:
as §1

Sequence of Cholinesterase (P06276 whole entry): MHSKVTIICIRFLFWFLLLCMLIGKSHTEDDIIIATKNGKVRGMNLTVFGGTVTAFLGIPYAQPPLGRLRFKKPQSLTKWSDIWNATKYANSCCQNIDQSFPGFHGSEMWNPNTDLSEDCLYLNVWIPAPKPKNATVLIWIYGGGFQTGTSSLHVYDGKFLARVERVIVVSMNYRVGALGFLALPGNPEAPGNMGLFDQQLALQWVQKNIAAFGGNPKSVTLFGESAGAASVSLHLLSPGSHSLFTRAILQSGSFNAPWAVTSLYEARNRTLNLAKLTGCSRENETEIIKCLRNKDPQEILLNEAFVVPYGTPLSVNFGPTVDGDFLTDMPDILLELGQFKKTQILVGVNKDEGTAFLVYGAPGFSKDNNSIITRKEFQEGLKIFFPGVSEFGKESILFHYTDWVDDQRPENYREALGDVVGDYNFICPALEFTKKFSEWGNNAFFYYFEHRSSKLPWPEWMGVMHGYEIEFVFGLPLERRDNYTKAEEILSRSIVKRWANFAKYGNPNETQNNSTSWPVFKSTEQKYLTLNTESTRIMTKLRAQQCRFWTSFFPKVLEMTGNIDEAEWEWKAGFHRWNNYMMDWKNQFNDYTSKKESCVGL
Sequence of Acetylcholinesterase (P22303 whole entry): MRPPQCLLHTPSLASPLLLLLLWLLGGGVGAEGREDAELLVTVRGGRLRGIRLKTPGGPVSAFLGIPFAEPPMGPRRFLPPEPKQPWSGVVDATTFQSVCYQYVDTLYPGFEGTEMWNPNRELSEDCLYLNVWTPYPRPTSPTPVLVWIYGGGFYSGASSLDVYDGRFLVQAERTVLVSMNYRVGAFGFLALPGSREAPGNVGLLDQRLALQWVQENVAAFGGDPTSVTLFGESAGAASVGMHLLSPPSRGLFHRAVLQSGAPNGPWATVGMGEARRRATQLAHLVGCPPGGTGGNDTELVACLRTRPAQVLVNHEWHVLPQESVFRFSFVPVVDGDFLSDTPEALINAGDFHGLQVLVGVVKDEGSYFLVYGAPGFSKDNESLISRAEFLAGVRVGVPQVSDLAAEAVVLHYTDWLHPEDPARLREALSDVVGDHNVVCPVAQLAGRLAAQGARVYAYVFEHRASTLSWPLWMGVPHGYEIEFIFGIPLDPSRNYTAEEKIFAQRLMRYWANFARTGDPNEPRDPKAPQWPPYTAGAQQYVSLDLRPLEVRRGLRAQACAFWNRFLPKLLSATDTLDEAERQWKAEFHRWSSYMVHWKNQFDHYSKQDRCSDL

Consider `O=P(O)(NN1CCCCC1)Oc1ccccc1`, for which the zone of inhibition at 5000 µg/mL in the data set with Pseudomonas aeruginosa [1] was found to be 5 mm; in the data set on Bacillus subtilis [4], 7 mm; in the data set with Escherichia coli [5], 7 mm. Moreover, the zone of inhibition at 10000 µg/mL came out at 15 mm with Bacillus subtilis [2], 8 mm in the data set with Staphylococcus aureus [3], 10 mm with Pseudomonas aeruginosa [6] and 11 mm in the data set on Escherichia coli [7]. Besides, the IC50 at Acetylcholinesterase was 5490 µM; against Cholinesterase it was 1580 µM. For the same compound, the logP in data set [8] came to 1.29.
Consider `O=P(NN1CCOCC1)(NN1CCOCC1)Oc1ccccc1Cl`, for which the zone of inhibition at 10000 µg/mL in the data set on Bacillus cereus [9] and in the data set on Escherichia coli [7] was 10 mm throughout. Besides, the zone of inhibition at 5000 µg/mL in the data set on Escherichia coli [5] and in the data set with Bacillus cereus [10] was 7 mm each time.
With `Cc1ccc(OP(=O)(NN2CCOCC2)NN2CCOCC2)cc1`, the zone of inhibition at 10000 µg/mL is 18 mm in the data set with Bacillus subtilis [2], 14 mm in the data set with Klebsiella pneumoniae [12], 13 mm in the data set on Staphylococcus aureus [3] and 11 mm in the data set on Escherichia coli [7]. The zone of inhibition at 5000 µg/mL with Staphylococcus aureus [11] amounted to 10 mm; in the data set with Bacillus subtilis [4], 8 mm; in the data set on Klebsiella pneumoniae [13], 7 mm; in the data set with Escherichia coli [5], 6 mm.
As for `O=P(NN1CCCCC1)(NN1CCCCC1)Oc1ccccc1`, the zone of inhibition at 10000 µg/mL came to 13 mm in the data set with Bacillus subtilis [2]; 14 mm in the data set on Bacillus cereus [9]; 15 mm in the data set on Klebsiella pneumoniae [12]; 17 mm in the data set on Staphylococcus aureus [3]; 15 mm in the data set on Escherichia coli [7]. Further, the zone of inhibition at 5000 µg/mL in the data set with Staphylococcus aureus [11] is 11 mm; with Bacillus subtilis [4], 6 mm; in the data set on Klebsiella pneumoniae [13], 5 mm; in the data set on Escherichia coli [5], 7 mm; in the data set with Bacillus cereus [10] it was 5 mm.
With `O=C(NP(=O)(NN1CCOCC1)NN1CCOCC1)c1ccccc1`, the values for the zone of inhibition at 10000 µg/mL in the data set with Bacillus subtilis [2], in the data set with Staphylococcus aureus [3] and in the data set with Escherichia coli [7] were 13 mm, 8 mm and 11 mm, respectively. For the same compound, the zone of inhibition at 5000 µg/mL is 7 mm in the data set with Bacillus subtilis [4] and 6 mm in the data set with Escherichia coli [5]. The IC50 on Acetylcholinesterase came to 18600 µM; against Cholinesterase it was 2140 µM. For the same compound, in data set [8], the logP is -0.78.
Turning to `O=C(NP(=O)(NN1CCOCC1)NN1CCOCC1)c1ccc(Cl)cc1`, the zone of inhibition at 10000 µg/mL in the data set with Bacillus subtilis [2] amounted to 12 mm; with Bacillus cereus [9], 8 mm; with Escherichia coli [7], 13 mm. Besides, the results for the zone of inhibition at 5000 µg/mL in the data set with Bacillus subtilis [4] and in the data set with Escherichia coli [5] were 5 mm and 6 mm, respectively.
Take `COc1ccc(C(=O)NP(=O)(NN2CCOCC2)NN2CCOCC2)cc1`: the zone of inhibition at 10000 µg/mL with Bacillus subtilis [2] is 13 mm; in the data set with Bacillus cereus [9] it was 7 mm; in the data set on Escherichia coli [7], 7 mm. Moreover, the zone of inhibition at 5000 µg/mL in the data set on Bacillus subtilis [4] amounted to 7 mm.
Take `O=C(NP(=O)(NN1CCCCC1)NN1CCCCC1)c1ccccc1`: the zone of inhibition at 10000 µg/mL in the data set on Bacillus subtilis [2] was 19 mm; with Staphylococcus aureus [3], 7 mm. In the data set on Bacillus subtilis [4], the zone of inhibition at 5000 µg/mL was 9 mm. Further, the half-maximal inhibitory concentration (IC50) on Acetylcholinesterase is 1950 µM; against Cholinesterase, 430 µM. The logP in data set [8] came to 1.35.
`O=P(NN1CCOCC1)(NN1CCOCC1)c1ccccc1` showed a half-maximal inhibitory concentration (IC50) against Cholinesterase of 2450 µM. For the same compound, the logP in [8] was -1.12.
Consider `O=P(NN1CCOCC1)(NN1CCOCC1)Oc1ccccc1`, for which the IC50 on Acetylcholinesterase is 9550 µM; against Cholinesterase, 1620 µM. Moreover, the logP in [8] is -0.54.
Turning to `O=C(N[C@H](CO)[C@H](O)c1ccc([N+](=O)[O-])cc1)C(Cl)Cl` [CHLORAMPHENICOL], the zone of inhibition at 10000 µg/mL amounted to 17 mm in the data set on Bacillus subtilis [2]; 15 mm in the data set with Bacillus cereus [9]; 15 mm in the data set on Klebsiella pneumoniae [12]; 22 mm in the data set on Staphylococcus aureus [3]; 7 mm in the data set with Pseudomonas aeruginosa [6]; 17 mm in the data set on Escherichia coli [7]. The zone of inhibition at 5000 µg/mL in the data set with Staphylococcus aureus [11] is 17 mm; with Bacillus subtilis [4] it was 14 mm; in the data set on Klebsiella pneumoniae [13] it was 11 mm; in the data set with Escherichia coli [5] it was 13 mm; in the data set with Bacillus cereus [10], 12 mm.

Source of the values: ChEMBL document CHEMBL1275282, “Synthesis, characterization, oxidative degradation, antibacterial activity and acetylcholinesterase/butyrylcholinesterase inhibitory effects of some new phosphorus(V) hydrazides” (Eur J Med Chem, 2010).
